Paper PMC3565064 (Analytical biochemistry, 2012)
Read-outs that look alike come from different tables or passages of the source.

Columns and labels:
[1] = biological target: Aβ(1–42) aggregates (Homo sapiens, UniProt P05067); format: binding; conditions: for ka, pseudo-first-order rate constant: DPV current decay fit, 100 mM phosphate buffer/50 mM KClO4 pH 7.4, 37 °C, average of three replicates; for t1/2, half-life: from pseudo-first-order ka
Method in brief: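 HFIP-pretreated, lyophilised Aβ(1–42) and the ferrocene-tagged peptide (20 μM) were dissolved in 100 mM phosphate/50 mM KClO₄, pH 7.4, at several peptide:Aβ ratios and held at 37 °C. DPV was recorded over 0–24 h (pulse amplitude 50 mV, width 50 ms, period 200 ms, sample width 17 ms). Points were averages of three replicates, and current–time curves were fitted to a pseudo-first-order rate law.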

[2] = Self-aggregation of the peptide incubated alone; format: physicochemical
Method in brief: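 The tagged peptide (20 μM) without Aβ was incubated at 37 °C. DPV was run in 100 mM phosphate/50 mM KClO₄, pH 7.4. For AFM, aliquots of the incubated solution were cast on mica pretreated with 10 mM NiCl₂ for 15 min, rinsed with water and dried under nitrogen. They were imaged in tapping mode over 5 μm × 5 μm fields at the stated incubation times.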

[3] = cited from earlier work

Aβ(1–42) aggregates, sequence (P05067 672-713 limits assumed): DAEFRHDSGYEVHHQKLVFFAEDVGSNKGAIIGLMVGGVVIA

Substance: Fc-KLVFFK6
- ka, pseudo-first-order rate constant ([1]; [Fc-KLVFFK6]:[Aβ(1–42)] 1:0.25, 20 μM Fc-KLVFFK6): (1.49 ± 0.15) × 10^−4 s^−1
- t1/2, half-life ([1]; [Fc-KLVFFK6]:[Aβ(1–42)] 1:0.25): 1.2919 h
- ka, pseudo-first-order rate constant ([1]; [Fc-KLVFFK6]:[Aβ(1–42)] 1:0.5, 20 μM Fc-KLVFFK6): (1.43 ± 0.08) × 10 ^−4 s^−1
- t1/2, half-life ([1]; [Fc-KLVFFK6]:[Aβ(1–42)] 1:0.5): 1.3462 h
- ka, pseudo-first-order rate constant ([1]; [Fc-KLVFFK6]:[Aβ(1–42)] 1:1, 20 μM Fc-KLVFFK6): (1.26 ± 0.07) × 10 ^−4 s^−1
- t1/2, half-life ([1]; [Fc-KLVFFK6]:[Aβ(1–42)] 1:1): 1.5278 h
- ka, pseudo-first-order rate constant ([1]; [Fc-KLVFFK6]:[Aβ(1–42)] 1:2, 20 μM Fc-KLVFFK6): (1.71 ± 0.05) × 10^−4 s^−1
- t1/2, half-life ([1]; [Fc-KLVFFK6]:[Aβ(1–42)] 1:2): 1.1257 h
- ka, pseudo-first-order rate constant ([1]; [Fc-KLVFFK6]:[Aβ(1–42)] 1:4, 20 μM Fc-KLVFFK6): (1.89 ± 0.05) × 10^−4 s^−1
- incubation time at which the DPV current reaches a plateau ([1]; all stoichiometric ratios, 20 μM Fc-KLVFFK6, 37 °C): about 6 h
- half-life of the conjugate formed between Fc-KLVFFK6 and the Aβ(1–42) aggregates ([1]; over all stoichiometric ratios of Table 1): 1.2632 ± 0.1961 h
- self-aggregation, AFM of the peptide alone ([2]; 20 μM Fc-KLVFFK6 incubated alone, AFM (Figure 4 row D)): does not self-aggregate when incubated alone
- self-aggregation, DPV current of the peptide alone ([2]; 20 μM Fc-KLVFFK6 without Aβ(1–42), 100 mM phosphate buffer/50 mM KClO4 pH 7.4, 37 °C, 24 h, steady DPV current): does not undergo self-aggregation

Substance: KLVFF
- self-aggregation [3]: known to self-aggregate
